Reference: ChEMBL document CHEMBL2029304, “Synthesis and SAR of tetrahydroisoquinolines as Rev-erbα agonists” (Bioorg Med Chem Lett, 2012)

Tests used:
[1] = biological target: T1, Nuclear receptor subfamily 1 group D member 1 (Homo sapiens) (UniProt P20393); experiment: Agonist activity at Rev-erbalpha assessed as repression of transcription at 10 uM by luciferase-reporter gene assay relative to control; type: functional
T1 sequence (whole entry): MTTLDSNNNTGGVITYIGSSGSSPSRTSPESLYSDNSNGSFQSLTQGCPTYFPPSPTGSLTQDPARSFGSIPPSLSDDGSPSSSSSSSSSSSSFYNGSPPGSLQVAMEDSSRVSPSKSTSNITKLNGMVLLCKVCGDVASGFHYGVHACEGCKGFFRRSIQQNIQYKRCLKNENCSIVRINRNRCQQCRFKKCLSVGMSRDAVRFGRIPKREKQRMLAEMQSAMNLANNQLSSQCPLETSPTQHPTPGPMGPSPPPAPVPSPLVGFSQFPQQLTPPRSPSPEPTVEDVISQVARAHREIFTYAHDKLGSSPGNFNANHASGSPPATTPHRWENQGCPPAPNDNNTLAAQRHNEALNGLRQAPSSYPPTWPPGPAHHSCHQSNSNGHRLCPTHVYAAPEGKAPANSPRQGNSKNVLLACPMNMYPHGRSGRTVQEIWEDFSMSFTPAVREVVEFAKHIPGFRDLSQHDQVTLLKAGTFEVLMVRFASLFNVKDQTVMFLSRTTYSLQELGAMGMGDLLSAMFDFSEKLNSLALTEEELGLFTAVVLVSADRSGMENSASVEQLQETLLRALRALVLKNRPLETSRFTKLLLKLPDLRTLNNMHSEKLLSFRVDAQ
Procedure, shortened: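 Cells co-transfected with a full-length Rev-erbα expression plasmid and a luciferase reporter driven by the Bmal1 promoter. Compounds were screened at 1 μM and 10 μM for repression of Bmal1-driven transcription. The value is the fold change in luciferase signal relative to the DMSO control at 10 μM compound, where 1.0 means no repression.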

[2] = biological target: T2, Nuclear receptor subfamily 1 group D member 1 (Homo sapiens, UniProt P20393); experiment: Agonist activity at Rev-erbalpha assessed as repression of transcription by luciferase-reporter gene assay; type: functional
T2 sequence (P20393 whole entry): T1 sequence (whole entry)
Procedure, shortened: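 Cells co-transfected with a full-length Rev-erbα expression plasmid and a luciferase reporter driven by the Bmal1 promoter; repression of Bmal1 transcription read by luciferase. Compounds first tested at 1 μM and 10 μM, value given as fold change versus DMSO control at 10 μM (1.0 = no repression). Active compounds then titrated in an eleven-point dose response to give EC50.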

[3] = Half life in Sprague-Dawley rat at 1 mg/kg, iv and 2 mg/kg, po by LC-MS/MS analysis; type: ADME, organism-based; conditions: in vivo
Procedure, shortened: (§1)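 Male/female unspecified Sprague-Dawley rats, n = 3; single 1 mg/kg i.v. dose and 2 mg/kg oral gavage dose. Blood sampled at 5, 15, 30 min, 1, 2, 4, 6, 8 h into EDTA tubes, plasma by centrifugation, proteins precipitated with acetonitrile, drug measured by LC-MS/MS. Noncompartmental analysis gave t1/2, clearance, Vd, AUC, Cmax and oral bioavailability.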

Rattus norvegicus [4] = experiment: Volume of distribution in Sprague-Dawley rat at 1 mg/kg, iv and 2 mg/kg, po by LC-MS/MS analysis; type: ADME, organism-based; conditions: in vivo; procedure, shortened: as §1
Rattus norvegicus [5] = experiment: Oral bioavailability in Sprague-Dawley rat at 2 mg/kg by LC-MS/MS analysis; type: ADME, organism-based; conditions: in vivo; procedure, shortened: as §1
[6] = biological target: T2, Nuclear receptor subfamily 1 group D member 1; experiment: Agonist activity at Rev-erbalpha assessed as NCoR recruitment by FRET assay; type: functional
Brain = experiment: Brain penetration in C57Bl6 mouse at 10 mg/kg, ip after 2 hrs by LC-MS/MS analysis; type: ADME, organism-based; design: dose 10 mg/kg, route intraperitoneal; conditions: in vivo
Procedure, shortened: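 C57Bl6 mice (n = 3), single 10 mg/kg intraperitoneal dose; blood and brain collected at 2 h, plasma frozen at −80°C. Plasma and brain mixed with acetonitrile (1:5 v:v or w:v), brain probe-sonicated, drug measured by LC-MS/MS against plasma or blank-brain-matrix standards; brain penetration as brain/plasma level percentage.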

Structure (SMILES) | fold change (FC) [1] | EC50 [2] | also measured
COc1ccc(OCC2Cc3ccccc3CN2C(=O)c2cccc3ccccc23)cc1 (stereo unspecified) | 0.38 | 120 nM | 
CCOC(=O)C1Cc2ccccc2CN1C(=O)Nc1ccccc1 (stereo unspecified) | 1.5 |  | 
CCOC(=O)C1Cc2ccccc2CN1C(=O)c1cccc2ccccc12 (stereo unspecified) | 0.41 | 2500 nM | 
O=C(NCc1ccccc1)C1Cc2ccccc2CN1C(=O)c1cccc2ccccc12 (stereo unspecified) | 0.55 | > 3000 nM | 
CCOC(=O)C1Cc2ccccc2CN1C(=O)Oc1ccccc1 (stereo unspecified) | 1 |  | 
CCOC(=O)C1Cc2ccccc2CN1C(=O)C1CCCc2ccccc21 (stereo unspecified) | 0.73 |  | 
CN(C)c1cccc(OCC2Cc3ccccc3CN2C(=O)c2cccc3ccccc23)c1 (stereo unspecified) | 0.3 | 780 nM | 
O=C(NCC1Cc2ccccc2CN1C(=O)c1cccc2ccccc12)OCc1ccccc1 (stereo unspecified) | 0.53 |  | 
CCOC(=O)C1Cc2ccccc2CN1Cc1nc2ccccc2s1 (stereo unspecified) | 0.95 |  | 
CCOC(=O)C1Cc2ccccc2CN1C(=O)c1ccno1 (stereo unspecified) | 1 |  | 
CCOC(=O)C1Cc2ccccc2CN1Cc1ccc([N+](=O)[O-])s1 (stereo unspecified) | 0.78 |  | 
O=C(c1cccc2ccccc12)N1Cc2ccccc2CC1CNS(=O)(=O)c1ccccc1 (stereo unspecified) | 0.4 |  | 
O=C(c1cccc2ccccc12)N1Cc2ccccc2CC1COc1ccccc1 (stereo unspecified) | 0.37 | 840 nM | 
CCOC(=O)C1Cc2ccccc2CN1Cc1ccc(C(F)(F)F)nc1 (stereo unspecified) | 1 |  | 
CCOC(=O)C1Cc2ccccc2CN1C(=O)c1ccccc1Cl (stereo unspecified) | 0.78 |  | 
O=C(c1cccc2ccccc12)N1Cc2ccccc2CC1COc1ccc(-n2cncn2)cc1 (stereo unspecified) | 0.35 | 120 nM | 
O=C(c1cccc2ccccc12)N1Cc2ccccc2CC1COc1ccc(-c2ccccc2)cc1 (stereo unspecified) | 0.4 | 650 nM | 
NC(=O)C1Cc2ccccc2CN1C(=O)c1cccc2ccccc12 (stereo unspecified) | 0.61 |  | 
O=C(c1cccc2ccccc12)N1Cc2ccccc2CC1CNCc1ccccc1 (stereo unspecified) | 0.43 | > 3000 nM | half-life [3]: 1.7 h; Vd (Rattus norvegicus [4]): 3.8 L/kg; F (Rattus norvegicus [5]): 0%
CCOC(=O)C1Cc2ccccc2CN1S(=O)(=O)c1ccc(C)cc1 (stereo unspecified) | 0.51 | 1100 nM | 
CCOC(=O)C1Cc2ccccc2CN1C(=O)c1cccc2cccnc12 (stereo unspecified) | 0.64 |  | 
CCOC(=O)C1Cc2ccccc2CN1C(=O)c1cccc2c1CCCC2 (stereo unspecified) | 0.53 | 2100 nM | 
CCOC(=O)C1Cc2ccccc2CN1Cc1ccc([N+](=O)[O-])o1 (stereo unspecified) | 0.9 |  | 
CC(C)(C)Oc1ccc(OCC2Cc3ccccc3CN2C(=O)c2cccc3ccccc23)cc1 (stereo unspecified) | 0.5 | 140 nM | 
CCOC(=O)C1Cc2ccccc2CN1C(=O)C1COc2ccccc2O1 (stereo unspecified) | 0.81 |  | 
CCOC(=O)C1Cc2ccccc2CN1S(=O)(=O)c1cccc(Br)c1 (stereo unspecified) | 0.75 |  | 

Structure (SMILES) | fold change (FC) [1] | EC50 [2] | also measured
CCCOc1ccc(OCC2Cc3ccccc3CN2C(=O)c2cccc3ccccc23)cc1 (stereo unspecified) | 0.45 | 77 nM | 
O=C(Nc1ccccc1)C1Cc2ccccc2CN1C(=O)c1cccc2ccccc12 (stereo unspecified) | 0.59 |  | 
COc1cccc(OCC2Cc3ccccc3CN2C(=O)c2cccc3ccccc23)c1 (stereo unspecified) | 0.45 | 620 nM | 
O=C(c1cccc2ccccc12)N1Cc2ccccc2CC1COc1ccc(F)cc1 (stereo unspecified) | 0.43 | 800 nM | 
CCOC(=O)C1Cc2ccccc2CN1C(=O)c1cccc(Br)c1 (stereo unspecified) | 0.97 |  | 
CC(C)(C)OC(=O)CN(Cc1ccc(Cl)cc1)Cc1ccc([N+](=O)[O-])s1 [GSK-4112] | 0.82 | 2300 nM | EC50 [6]: 400 nM; half-life [3]: 0.4 h; Vd (Rattus norvegicus [4]): 9.9 L/kg; F (Rattus norvegicus [5]): 0%; Drug uptake (Brain): 140%
CCOC(=O)C1Cc2ccccc2CN1C(=O)Oc1cccc(C(F)(F)F)c1 (stereo unspecified) | 1 |  | 
O=C(c1cccc2ccccc12)N1Cc2ccccc2CC1COc1ccc(OC(F)(F)F)cc1 (stereo unspecified) | 0.4 | 600 nM | 
O=C(c1cccc2ccccc12)N1Cc2ccccc2CC1COCc1ccccc1 (stereo unspecified) | 0.41 | 650 nM | half-life [3]: 1.9 h; Vd (Rattus norvegicus [4]): 3.8 L/kg; F (Rattus norvegicus [5]): 0%
CC(=O)OCC1Cc2ccccc2CN1C(=O)c1cccc2ccccc12 (stereo unspecified) | 0.65 |  | 
NCC1Cc2ccccc2CN1C(=O)c1cccc2ccccc12 (stereo unspecified) | 0.74 |  | 
CCOC(=O)C1Cc2ccccc2CN1C(=O)Oc1ccc(Cl)cc1 (stereo unspecified) | 1.3 |  | 
O=C(O)C1Cc2ccccc2CN1C(=O)c1cccc2ccccc12 (stereo unspecified) | 0.67 |  | 
CCOc1ccc(OCC2Cc3ccccc3CN2C(=O)c2cccc3ccccc23)cc1 (stereo unspecified) | 0.35 | 97 nM | 
COc1ccccc1OCC1Cc2ccccc2CN1C(=O)c1cccc2ccccc12 (stereo unspecified) | 0.4 | 2000 nM | 
O=C(c1cccc2ccccc12)N1Cc2ccccc2CC1COc1cccc2ccccc12 (stereo unspecified) | 0.41 | 1200 nM | 
CCOC(=O)C1Cc2ccccc2CN1C(=O)c1ccccc1 (stereo unspecified) | 0.97 |  | 
CCOC(=O)C1Cc2ccccc2CN1C(=O)Nc1cccc2ccccc12 (stereo unspecified) | 1 |  | 
CCOC(=O)C1Cc2ccccc2CN1Cc1cccc2ccccc12 (stereo unspecified) | 1 |  | 
CCOC(=O)C1Cc2ccccc2CN1C(=O)c1cccc2oc(C)cc12 (stereo unspecified) | 0.51 | > 3000 nM | 
O=C(c1cccc2ccccc12)N1Cc2ccccc2CC1CO (stereo unspecified) | 0.71 |  | 
O=C(c1cccc2ccccc12)N1Cc2ccccc2CC1COc1ccc(F)cc1F (stereo unspecified) | 0.45 | 710 nM | 
CCOC(=O)C1Cc2ccccc2CN1Cc1ccc(C(=O)O)s1 (stereo unspecified) | 1 |  | 
CCOC(=O)C1Cc2ccccc2CN1S(=O)(=O)c1cccc2ccccc12 (stereo unspecified) | 0.5 | 1700 nM | 
COc1ccc(OCC2Cc3ccccc3CN2C(=O)c2cccc3ccccc23)cc1OC (stereo unspecified) | 0.55 | 330 nM | 
